Test results reported in ChEMBL document CHEMBL1141474, “Cryptolepine analogues containing basic aminoalkyl side-chains at C-11: synthesis, antiplasmodial activity, and cytotoxicity” (Bioorg Med Chem Lett, 2008).

Legend:
[1] = Ratio of IC50 for human HUVEC cells to IC50 for Plasmodium falciparum W2; format: functional
Procedure, shortened: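 Ratio of HUVEC (human umbilical vein endothelial cell) cytotoxicity IC50 to in vitro IC50 against the chloroquine-resistant P. falciparum W2 strain.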

[2] = system: HUVEC; experiment: Cytotoxicity against HUVEC cells; format: cell-based; settings: Homo sapiens
[3] = system: Plasmodium falciparum; experiment: Antiplasmodial activity against chloroquine-resistant Plasmodium falciparum W2; format: functional, organism-based

For `CCN(CC)CCNc1c2ccccc2[n+](C)c2c1[nH]c1ccccc12.[Cl-]`, the “Ratio IC50” value [1] was 8.2, the IC50 [2] was 674 nM and the IC50 [3] was 82 nM.
With `CN(C)CCCNc1c2ccccc2[n+](C)c2c1[nH]c1ccccc12.[Cl-]` the “Ratio IC50” value [1] was 5.2, the IC50 [2] was 155 nM and the IC50 [3] was 30 nM.
With `CCN(CC)CCCNc1c2ccccc2[n+](C)c2c1[nH]c1ccccc12.[Cl-]` the “Ratio IC50” value [1] was 3.6, the IC50 [2] was 114 nM and the IC50 [3] was 32 nM.
In the case of `CC(C)NCCCNc1c2ccccc2[n+](C)c2c1[nH]c1ccccc12.[Cl-]`, the “Ratio IC50” value [1] is reported as 36.1, the IC50 [2] is reported as 794 nM and the IC50 [3] is reported as 22 nM.
With `CCN(CC)CCCC(C)Nc1c2ccccc2[n+](C)c2c1[nH]c1ccccc12.[Cl-]` (stereo not drawn) the “Ratio IC50” value [1] was 0.3, the IC50 [2] was 35 nM and the IC50 [3] was 127 nM.
For `CC(CN(C)C)Nc1c2ccccc2[n+](C)c2c1[nH]c1ccccc12.[Cl-]` (stereo not drawn), the “Ratio IC50” value [1] was 4.7, the IC50 [2] was 617 nM and the IC50 [3] was 132 nM.
In the case of `C[n+]1c2ccccc2c(NC2CCNCC2)c2[nH]c3ccccc3c21.[Cl-]`, the “Ratio IC50” value [1] is reported as 46.4, the IC50 [2] is reported as 2040 nM and the IC50 [3] is reported as 44 nM.
For `CN(C)CC(C)(C)CNc1c2ccccc2[n+](C)c2c1[nH]c1ccccc12.[Cl-]`, the “Ratio IC50” value [1] was 0.5, the IC50 [2] was 82 nM and the IC50 [3] was 184 nM.
For `C[n+]1c2ccccc2c(NCCCN2CCCCC2)c2[nH]c3ccccc3c21.[Cl-]`, the “Ratio IC50” value [1] was 32.3, the IC50 [2] was 1160 nM and the IC50 [3] was 36 nM.
With `CN(C)CCNc1c2ccccc2[n+](C)c2c1[nH]c1ccccc12.[Cl-]` the “Ratio IC50” value [1] was 3.2, the IC50 [2] was 161 nM and the IC50 [3] was 50 nM.
In the case of `C[n+]1c2ccccc2cc2[n-]c3ccccc3c21.Cl` [CRYPTOLEPINE HYDROCHLORIDE], the “Ratio IC50” value [1] is reported as 1.6, the IC50 [2] is reported as 1180 nM and the IC50 [3] is reported as 755 nM.
